The values below come from ChEMBL document CHEMBL1687892, “Potent agonists of the protease activated receptor 2 (PAR2)” (J Med Chem, 2011).

Calls of active or inactive are those of the source. The rule behind the calls is not given here.

Format in all cases: functional, cell-based
The target in experiment [1] is Proteinase-activated receptor 2 (Homo sapiens) (UniProt P55085). The experiment in a line: Agonist activity at PAR2 in human 16HBE14o cells assessed as activated cells at 100 uM by intracellular calcium mobilization fura-2-AM assay. The method in brief:
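16HBE14o- cells were grown 5–7 days on matrix-coated coverslips, loaded with fura-2, and imaged by digital microscopy over 3 min (80–100 cells). A cell counted as activated if [Ca2+]i rose to ≥200 nM from a resting 50–75 nM, scored as % of cells. Doses ran from 100 μM down to 250 nM. EC50 came from % responding. Mean ± SEM, N ≥ 2 at 100 μM, N ≥ 4 otherwise.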
On the technique in general: Calcium assays in cells follow changes in intracellular calcium, usually with a dye or a luminescent sensor.

Experiment [2] shares this target. The experiment in a line: Agonist activity at PAR2 in human 16HBE14o cells assessed as increase in intracellular calcium levels at […] by in vitro physiological response assay.
The target is the same in experiment [3]. The experiment in a line: Agonist activity at PAR2 in human 16HBE14o cells assessed as activated cells at […] by intracellular calcium mobilization fura-2-AM assay.
Experiment [4] shares this target. In words: Agonist activity at human PAR2 expressed in human HeLa cells assessed as increase in intracellular calcium levels at 5 uM by fura-2-AM dye based digital imaging microscopy.
Experiment [5] shares this target. In words: Agonist activity at human PAR2 expressed in rat kNRK cells assessed as increase in intracellular calcium levels at 5 uM by fura-2-AM dye based digital imaging microscopy. The gist of the method:
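Cells transfected with human PAR2 (HeLa-PAR2 or kNRK-PAR2) were compared with low-expressing or plasmid-control cells of the same line. Cells were grown on matrix-coated coverslips and loaded with fura-2. 5 μM agonist was added, and mean [Ca2+]i of all cells in the field (~90) was imaged every 0.6 s, ± SEM.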

Proteinase-activated receptor 2 (Homo sapiens), sequence (P55085 whole entry): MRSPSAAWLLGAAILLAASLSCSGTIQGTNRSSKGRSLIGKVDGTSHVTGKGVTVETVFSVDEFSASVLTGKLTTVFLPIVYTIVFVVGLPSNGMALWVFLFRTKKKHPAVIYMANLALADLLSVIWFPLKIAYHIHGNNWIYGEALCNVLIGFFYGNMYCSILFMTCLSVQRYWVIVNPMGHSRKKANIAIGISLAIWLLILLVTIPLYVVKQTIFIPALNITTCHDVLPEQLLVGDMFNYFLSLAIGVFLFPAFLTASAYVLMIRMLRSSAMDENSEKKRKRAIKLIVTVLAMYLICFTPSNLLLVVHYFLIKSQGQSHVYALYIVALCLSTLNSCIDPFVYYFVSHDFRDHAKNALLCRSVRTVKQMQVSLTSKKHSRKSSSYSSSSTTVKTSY

Turning to `CC[C@H](C)[C@H](NC(=O)[C@H](CC(C)C)NC(=O)c1nc(N)n[nH]1)C(=O)NCC(=O)N[C@@H](CCCNC(=N)N)C(=O)N[C@@H](CC(C)C)C(N)=O`, in experiment [1], the result was Active. Moreover, the result in experiment [2] and in experiment [3] was inactive. Turning to `CC[C@H](C)[C@H](NC(=O)[C@H](CC(C)C)NC(=O)c1csc(N)n1)C(=O)NCC(=O)N[C@@H](CCCNC(=N)N)C(=O)N[C@@H](CC(C)C)C(N)=O`, the result in experiment [4] and in experiment [5] was Active. Regarding `CC[C@H](C)[C@H](NC(=O)[C@H](CC(C)C)NC(=O)c1ccc(S(N)(=O)=O)cc1)C(=O)NCC(=O)N[C@@H](CCCNC(=N)N)C(=O)N[C@@H](CC(C)C)C(N)=O`, the outcome in experiment [1] was Active. Further, the outcome in experiment [3] was inactive. With `CC[C@H](C)[C@H](NC(=O)[C@H](CC(C)C)NC(=O)CCN1CCCCC1)C(=O)NCC(=O)N[C@@H](CCCNC(=N)N)C(=O)N[C@@H](CC(C)C)C(N)=O`, the Activity in experiment [1] came to 0%. As to `CC[C@H](C)[C@H](NC(=O)[C@H](CC(C)C)NC(=O)CC#N)C(=O)NCC(=O)N[C@@H](CCCNC(=N)N)C(=O)N[C@@H](CC(C)C)C(N)=O`, in experiment [1], the result was Active. In experiment [3], the outcome was inactive.

Regarding `CC[C@H](C)[C@H](NC(=O)[C@H](CC(C)C)NC(=O)c1ccnc(N)c1)C(=O)NCC(=O)N[C@@H](CCCNC(=N)N)C(=O)N[C@@H](CC(C)C)C(N)=O`, the result in experiment [1] was Active. In addition, the outcome in experiment [2] and in experiment [3] was inactive. Consider `CC[C@H](C)[C@H](NC(=O)[C@H](CC(C)C)NC(=O)Cc1c[nH]c2ccccc12)C(=O)NCC(=O)N[C@@H](CCCNC(=N)N)C(=O)N[C@@H](CC(C)C)C(N)=O`, for which, in experiment [1], the Activity was determined as 0%.

For the molecule `CC[C@H](C)[C@H](NC(=O)[C@H](CC(C)C)NC(=O)COCC(=O)O)C(=O)NCC(=O)N[C@@H](CCCNC(=N)N)C(=O)N[C@@H](CC(C)C)C(N)=O`, the Activity in experiment [1] worked out at 0%. Same read-out and setting: then `CC[C@H](C)[C@H](NC(=O)[C@H](CC(C)C)NC(=O)c1cccc2[nH]ccc12)C(=O)NCC(=O)N[C@@H](CCCNC(=N)N)C(=O)N[C@@H](CC(C)C)C(N)=O`, with 0%; and `CC[C@H](C)[C@H](NC(=O)[C@H](CC(C)C)NC(=O)c1cccnc1O)C(=O)NCC(=O)N[C@@H](CCCNC(=N)N)C(=O)N[C@@H](CC(C)C)C(N)=O`, with 0%.

As to `CC[C@H](C)[C@H](NC(=O)[C@H](CC(C)C)NC(=O)c1cnccn1)C(=O)NCC(=O)N[C@@H](CCCNC(=N)N)C(=O)N[C@@H](CC(C)C)C(N)=O`, the outcome in experiment [1] was Active. In addition, the outcome in experiment [3] was inactive. For `CC[C@H](C)[C@H](NC(=O)[C@H](CC(C)C)NC(=O)c1ccc(N)nc1)C(=O)NCC(=O)N[C@@H](CCCNC(=N)N)C(=O)N[C@@H](CC(C)C)C(N)=O`, the result in experiment [4] and in experiment [5] was Active. Consider `CC[C@H](C)[C@H](NC(=O)[C@H](CC(C)C)NC(=O)c1cccnc1N)C(=O)NCC(=O)N[C@@H](CCCNC(=N)N)C(=O)N[C@@H](CC(C)C)C(N)=O`, for which, in experiment [1], the outcome was Active. In addition, the result in experiment [2] and in experiment [3] was inactive.
